# From PubChem BioAssay
# TRPC6 inhibitor = mouse TRPC6 channel inhibitors, primary screen, cell-based, HEK293, membrane potential dye; 1.1% of 310,000 active; ACh-evoked depolarization; active compounds read low; Short transient receptor potential channel 6 (Mus musculus), Q61143; B-score at 10 µM; AID 2553, 2010;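 active = B-score under library mean minus 3 SD, initial fluorescence not abnormally high, positive integrated signal ratio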;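 also: B-score derived from integrated fluorescence ratio over the kinetic read; more negative B-score means stronger inhibition of depolarization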
# TRPC4 act = activators of mouse TRPC4 channel, primary screen, Fluo4 calcium, HEK293 TRPC4beta/mu-opioid cells; 0.49% of 310,000 active; Short transient receptor potential channel 4 (Mus musculus), Q9QUQ5; B-score at 10 µM; Fluo4 calcium fluorescence; active compounds read high;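 active = B-score above 5 SD of library B-scores, and initial fluorescence ratio not above library mean plus 5 SD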;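 also: positive B-score marks a calcium rise read as TRPC4 activation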
#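 System: HEK293 cells stably co-expressing mouse TRPC4beta and mu-opioid receptor; Schedule: Fluo4 dye loading 45 min at room temperature, 110 s recording; Detection: Fluo4 fluorescence, kinetic; Evaluation: B-scored integrated calcium fluorescence ratio; Controls: buffer (low) and maximal DAMGO (high).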
# TRPC4 block = inhibitors of mouse TRPC4 channel, primary screen, Fluo4 calcium, HEK293 TRPC4beta/mu-opioid cells | Short transient receptor potential channel 4 (Mus musculus), Q9QUQ5 | DAMGO-evoked Fluo4 calcium flux; active compounds read low | AID 2247, 2010 | B-score at 10 µM | 0.39% of 300,000 active;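 active = B-score over 3 SD under the library average, no early fluorescence shift, positive overall ratio signal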
#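 Assay system: HEK293 cells with stable TRPC4beta plus mu-opioid receptor expression; Probe or stimulus: DAMGO in two steps, submaximal then maximal; Dosing: single-point compound dosing; Measured by: Fluo4 calcium-dye fluorescence, kinetic read; Read-out basis: B score from integrated Fluo4 fluorescence ratio.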
# TRPC4 PAM = positive allosteric modulators of TRPC4, primary screen, cell-based, mouse TRPC4beta, HEK293 mu-opioid, Fluo-4 calcium | DAMGO EC20, Fluo-4 Ca2+ flux; active compounds read high | B-score at 10 µM | 0.42% of 310,000 active;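 active = B-score of calcium response area above 5 SD of library B-scores, with initial fluorescence ratio within 5 SD of library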;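 also: B-score of integrated fluorescence ratio over time as area under calcium response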
# TRPC6 activator = mouse TRPC6 channel activators, primary screen, cell-based, HEK293, membrane potential dye; Short transient receptor potential channel 6 (Mus musculus), Q61143; HEK293-TRPC6 membrane potential dye fluorescence; active compounds read high; B-score at 10 µM; 0.13% of 310,000 active; AID 2550, 2010;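 active = B-score of the integrated fluorescence ratio above library mean plus 3 SD, and starting fluorescence ratio within library mean plus 5 SD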;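 also: higher score means more depolarization so channel activation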
# Pemphigus Ab inh = inhibitors of pemphigus antibody binding to DSG3, primary screen, biochemical, bead-based, flow cytometry, scFv-GFP. DSG3-coupled beads, scFv-anti-DSG3-GFP binding; active compounds read low. binding (percent of control), % at 10 µM. 0.48% of 310,000 active. AID 588358, 2011;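 active = binding more than 3 SD below its plate's average and above zero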;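 also: hits lower antibody fragment binding to DSG3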
# * = called active by the depositor; i = inactive; u = inconclusive; x = no result shown. This is a sample that favours compounds with a hit; in the whole collection about 2.5% have one here.
SMILES,TRPC6 inhibitor,TRPC4 act,TRPC4 block,TRPC4 PAM,TRPC6 activator,Pemphigus Ab inh
c1ccc(Cn2cc(-c3ccccc3)cn2)cc1,x,x,x,x,x,108
CN(C)c1ccc(NC(=O)C2C3C=CC(C3)C2C(=O)O)cc1 (configuration not stated),i,i,i,21*,i,105
CC(C)Cc1nnc(NC(=O)CCC(=O)NCCc2ccc(Cl)cc2)s1,i,i,i,i,i,98
COc1ccc(C(=O)CCC(=O)Nc2cccc(Cl)c2)cc1,i,i,i,18*,i,97
CCN1CCN(Cc2nc3c(c(=O)[nH]c(=O)n3C)n2Cc2ccccc2Cl)CC1,i,i,i,28*,i,103
CC1CCN(C(=O)N2c3ccccc3Sc3ccccc32)CC1,i,i,i,i,i,u
COC(=O)c1ccncc1C(=O)Nc1ccc(F)cc1,i,i,i,i,i,104
Cc1ccc(S(=O)(=O)Nc2csc(C)c2C(=O)O)cc1,i,i,i,i,i,93
CN(C)CCCN(C(=O)c1ccc(Br)s1)c1nc2cc3c(cc2s1)OCO3,i,i,-7*,i,i,100
Cc1cccc(Nc2nc(NCCCN3CCOCC3)nc(N)c2[N+](=O)[O-])c1,i,i,-6*,i,i,123
COCCCn1c(N)c(-c2nc3ccccc3n2C)c2nc3ccccc3nc21,i,74*,i,i,i,102
COc1ccc(C2N(c3cccc(Cl)c3)C(=O)C3CCCN32)cc1 (configuration not stated),i,i,i,i,i,112
CCOC(=O)N1CCN(C(=O)c2ccc(CS(=O)c3ccccc3)o2)CC1 (configuration not stated),i,i,i,i,i,103
COc1ccccc1N(C)S(=O)(=O)c1ccc(C(=O)NC(C)c2ccccc2)cc1 (configuration not stated),i,i,i,i,i,90
COc1ccc(-c2cn3c(C)c(C(=O)Nc4cccc(NC(C)=O)c4)sc3n2)cc1,i,i,i,i,i,80*
NCCCn1c(C(=O)c2cc(Cl)c(N)c(Cl)c2)c2ccccc2[n+]1[O-],i,178*,i,i,i,101
CCOc1ccc2[nH]c3c(N4CCN(c5ccccn5)CC4)ncnc3c2c1,i,i,-6*,i,i,97
O=[N+]([O-])c1cc(Cl)c(Cl)c(Cl)c1Cl,x,x,x,x,x,102
O=C(Nc1cccc([N+](=O)[O-])c1)c1ccc2ccccc2c1O,i,i,i,i,i,97
CC(C)=CCC[C@](C)(O[C@@H]1O[C@H](CO[C@@H]2O[C@H](CO)[C@@H](O)[C@H](O)[C@H]2O)[C@@H](O)[C@H](O)[C@H]1O)C1CC[C@]2(C)C1C(=O)CC1[C@@]3(C)CC[C@H](O[C@H]4O[C@@H](CO)[C@H](O)[C@@H](O)[C@@H]4O)C(C)(C)C3CC[C@]12C (some centres not stated),x,x,x,x,x,94
CCCN(CCC)CCNC(=O)C1CCN(Cc2nc(-c3ccc(Cl)cc3)oc2C)CC1,-7.2*,i,i,i,i,100
Cc1cc(C)c2sc(N(CCCN(C)C)C(=O)c3ccc(S(=O)(=O)N4CCc5ccccc5C4)cc3)nc2c1,i,i,i,i,i,118
COc1ccc(C2N(c3ccccc3)C(=S)N3CCCN23)cc1 (configuration not stated),i,i,i,i,i,121
COc1cc(NC(=O)c2cccc(S(=O)(=O)N3CCCCC3)c2)cc(OC)c1OC,x,x,x,x,x,103
CC(C)NC(=O)NC(=O)COC(=O)C1(C)CC1(Cl)Cl (configuration not stated),i,i,i,i,i,106
SMILES,TRPC6 inhibitor,TRPC4 act,TRPC4 block,TRPC4 PAM,TRPC6 activator,Pemphigus Ab inh
CC(OC(=O)Cc1n[nH]c(=O)c2ccccc12)C(=O)Nc1cccc([N+](=O)[O-])c1 (configuration not stated),i,i,i,11*,i,108
OC1(c2ccc(Cl)cc2)CN(c2ccccc2)C2=[N+]1CCS2 (configuration not stated),i,75*,i,i,i,114
CCOC(=O)C1(CC2CC2)CCN(Cc2cc(Cl)c(O)c(OC)c2)CC1,i,i,-9*,i,i,104
O=C(c1sc2ccccc2c1Cl)N(Cc1ccccc1)C1CCS(=O)(=O)C1 (configuration not stated),i,107*,i,i,i,x
CCOc1ccccc1CN1CCNC(=O)C1CC(=O)N(C)CCc1ccccn1 (configuration not stated),i,153*,i,i,i,99
CCN(CC)C(=O)c1cnn(-c2ccccc2)c1NC(=O)c1ccccc1F,i,i,i,i,i,x
Cc1ccccc1C(=O)Nc1c(C(=O)N(CCN(C)C)Cc2ccco2)oc2ccccc12,i,45*,-6*,i,i,106
Cc1cccc(NC(=O)NCc2ccc3[nH]c(C)cc3c2)c1,i,i,i,i,i,93
CN(C(=O)c1ccccc1C(=O)OCC(=O)c1ccc(Br)cc1)c1ccccc1,i,i,i,i,i,107
O=S(=O)(Nc1cccc(CCc2ccccn2)c1)c1cc(Cl)ccc1Cl,i,i,i,13*,i,122
O=C1c2c(O)ccc(O)c2C(=O)c2c(NCCNCCO)ccc(NCCNCCO)c21,x,x,x,x,x,101
O=C(CC1S/C(=N\S(=O)(=O)c2ccc(F)cc2)N(c2ccccc2)C1=O)Nc1ccccc1 (configuration not stated),i,i,i,i,i,79*
CNC(=O)C[C@@H]1C(=O)N(c2ccc(OC)cc2)CC1(C)C,x,x,x,x,x,99
Cc1ccc(Cn2c(=N)c(C(=O)NC3CCCCC3)cc3c(=O)n4ccccc4nc32)cc1,i,i,i,20*,i,99
NC(N)=NC(=O)Cc1c(Cl)cccc1Cl,i,46*,i,i,i,103
COc1ccc(NC(=O)CNc2ccccc2C(C)=O)cc1S(=O)(=O)N1CCOCC1,x,x,x,x,x,100
S=c1[nH]nc(Cn2cnc3ccccc32)n1-c1ccccc1,i,i,i,i,i,98
